PubChem BioAssay AID624075 (Broad Institute, 2012)
Activity calls are given as the source filed them.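 The calls were made as follows: active = fitted curve reaches -35% activity change at a concentration no higher than twice the top valid tested dose; inactive = the rest, including activity in the opposite direction.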

test system: not listed separately; experiment: P. aeruginosa PAK growth delay under chelation, dose response, whole organism, PAK strain, OD600, EDDHA, dry powder, set 4 (AID 624075); settings: P. aeruginosa PAK growth with EDDHA, OD600, 28 h; at 100 µM (top of the series)
How it was run: (§1)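 Material: Wild-type Pseudomonas aeruginosa PAK bacterial culture | Also added: EDDHA, 2 µM | Doses: Concentration series from 100 µM down to 15 nM final | Buffer or medium: Succinate M9 medium, pH 7.0 | Signal: Absorbance at 600 nm as growth measure | Timing: 28 h growth at 30 °C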

| SMILES | activity change, negative = growth inhibition |
| --- | --- |
| N#CC(c1ccc(Cl)cc1)c1ncccc1Cl (stereo not drawn) | -18.1% (inactive) |
| CCCCC(c1ccc(Cl)cc1)c1nn[nH]n1 (stereo not drawn) | -6.42% (inactive) |
| N#CC(c1ccc(Cl)cc1)c1ccc(Cl)cn1 (stereo not drawn) | -13.9% (inactive) |
| COCCNC(C#N)c1ccc(Cl)cc1 (stereo not drawn) | -2.09% (inactive) |
| CCCCC(C#N)c1ccc(F)cn1 (stereo not drawn) | -7.64% (inactive) |
| COCCC(C#N)c1ccc(F)cc1 (stereo not drawn) | -1.57% (inactive) |

test system: P. aeruginosa PAK growth with EDDHA, OD600, 28 h; experiment: as above; settings: not given
How it was run: as §1

| SMILES | AC35 |
| --- | --- |
| N#CC(c1ccc(F)cc1)c1cccc(C(F)(F)F)n1 (stereo not drawn) | 88.7 µM |
| N#CC(c1ccc(Cl)cc1)c1cccc(C(F)(F)F)n1 (stereo not drawn) | 71.1 µM |
